Results published in ChEMBL document CHEMBL3259739, “Synthesis and structure-activity relationship of trisubstituted thiazoles as Cdc7 kinase inhibitors” (Eur J Med Chem, 2014).

Key:
[1] = Efflux ratio of permeability of the compound in pig LLC-PK1 cells; format: ADME, cell-based, Sus scrofa
rat MDR1 [2] = experiment: Efflux ratio of permeability of the compound in pig LLC-PK1 cells expressing rat MDR1; format: ADME, cell-based, Sus scrofa
[3] = target: T1, CDC7/DBF4 (Cell division cycle 7-related protein kinase/Activator of S phase kinase) (Homo sapiens, UniProt O00311); experiment: Inhibition of Cdc7/Dbf4 (unknown origin) using 0.047 uM of ATP as substrate by AlphaScreen assay; format: protein-complex assay
T1 sequence (Q9UBU7 whole entry): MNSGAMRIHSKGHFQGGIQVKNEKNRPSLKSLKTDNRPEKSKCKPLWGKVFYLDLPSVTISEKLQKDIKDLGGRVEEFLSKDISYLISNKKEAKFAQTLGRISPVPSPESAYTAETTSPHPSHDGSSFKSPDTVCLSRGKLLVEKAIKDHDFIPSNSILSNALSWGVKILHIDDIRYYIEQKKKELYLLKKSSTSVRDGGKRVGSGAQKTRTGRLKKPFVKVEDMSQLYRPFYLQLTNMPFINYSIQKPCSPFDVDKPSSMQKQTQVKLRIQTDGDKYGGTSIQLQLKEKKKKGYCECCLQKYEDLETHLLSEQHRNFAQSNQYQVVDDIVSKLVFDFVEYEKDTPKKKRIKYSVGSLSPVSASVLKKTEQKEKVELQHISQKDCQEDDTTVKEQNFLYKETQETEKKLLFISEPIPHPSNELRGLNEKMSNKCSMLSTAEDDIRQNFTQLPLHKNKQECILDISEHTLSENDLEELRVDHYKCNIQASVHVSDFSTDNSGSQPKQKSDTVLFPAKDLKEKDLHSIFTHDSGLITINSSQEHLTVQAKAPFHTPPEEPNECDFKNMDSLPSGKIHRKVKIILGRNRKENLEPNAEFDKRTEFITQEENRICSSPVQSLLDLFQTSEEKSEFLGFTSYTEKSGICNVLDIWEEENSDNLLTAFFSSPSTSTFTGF
T1 sequence (O00311 whole entry): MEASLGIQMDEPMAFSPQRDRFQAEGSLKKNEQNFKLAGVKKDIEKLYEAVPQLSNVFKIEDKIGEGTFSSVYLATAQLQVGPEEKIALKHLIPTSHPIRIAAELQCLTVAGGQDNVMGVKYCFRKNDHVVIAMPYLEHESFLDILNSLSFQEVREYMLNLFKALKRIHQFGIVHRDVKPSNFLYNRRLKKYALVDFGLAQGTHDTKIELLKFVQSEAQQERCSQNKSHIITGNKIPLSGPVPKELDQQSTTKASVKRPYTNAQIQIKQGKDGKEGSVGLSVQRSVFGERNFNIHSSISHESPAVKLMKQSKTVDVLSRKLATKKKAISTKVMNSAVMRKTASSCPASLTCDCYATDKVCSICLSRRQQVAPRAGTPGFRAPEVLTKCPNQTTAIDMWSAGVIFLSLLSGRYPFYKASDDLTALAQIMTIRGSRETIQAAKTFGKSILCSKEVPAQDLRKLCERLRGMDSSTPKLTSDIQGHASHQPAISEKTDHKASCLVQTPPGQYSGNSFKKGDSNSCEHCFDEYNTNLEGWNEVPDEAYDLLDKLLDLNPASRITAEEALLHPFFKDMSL
Summary of the method: (§1)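 Mechanism-of-action AlphaScreen run with 6 nM Cdc7/Dbf4 and 10 nM biotinylated MCM2 substrate. […] Reaction time was 2 h. Phospho-Ser53 MCM2 was read by antibody-bound acceptor beads with streptavidin donor beads. Rates and Ki were fitted to a competitive inhibition model.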

[4] = Apparent permeability of the compound in pig LLC-PK1 cells; format: ADME, cell-based, Sus scrofa
MDR1 [5] = experiment: Apparent permeability of the compound in pig LLC-PK1 cells expressing MDR1; format: ADME, cell-based, Sus scrofa
[6] = target: T1, CDC7/DBF4 (Cell division cycle 7-related protein kinase/Activator of S phase kinase); experiment: Inhibition of Cdc7/Dbf4 (unknown origin) using 3 uM of ATP as substrate by AlphaScreen assay; format: protein-complex assay
rat MDR1 [7] = experiment: Apparent permeability of the compound in pig LLC-PK1 cells expressing rat MDR1; format: ADME, cell-based, Sus scrofa
[8] = target: T1, CDC7/DBF4 (Cell division cycle 7-related protein kinase/Activator of S phase kinase); experiment: Inhibition of Cdc7/Dbf4 (unknown origin) using 0.094 uM of ATP as substrate by AlphaScreen assay; format: protein-complex assay; summary of the method: as §1
[9] = target: T1, CDC7/DBF4 (Cell division cycle 7-related protein kinase/Activator of S phase kinase); experiment: Inhibition of Cdc7/Dbf4 (unknown origin) using 0.023 uM of ATP as substrate by AlphaScreen assay; format: protein-complex assay
Summary of the method: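 AlphaScreen with 6 nM Cdc7/Dbf4 and 10 nM biotinylated His/avitag MCM2 (aa1-467) substrate. Phospho-Ser53 MCM2 detected with antibody-bound Protein A acceptor and streptavidin donor beads. Rates fitted by Michaelis–Menten and double-reciprocal plots.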

MDR1 [10] = experiment: Efflux ratio of permeability of the compound in pig LLC-PK1 cells expressing MDR1; format: ADME, cell-based, Sus scrofa
[11] = target: CDC7/DBF4 (Cell division cycle 7-related protein kinase/Activator of S phase kinase) (Homo sapiens) (UniProt Q9UBU7+O00311); experiment: Ratio of IC50 for Cdc7/Dbf4 in human HCT116 cells to IC50 for Cdc7/Dbf4 (unknown origin); format: cell-based; settings: HCT-116
CDC7/DBF4 (Cell division cycle 7-related protein kinase/Activator of S phase kinase) (Homo sapiens), sequence (O00311 whole entry, looked up): as the sequence (O00311 whole entry) above
CDC7/DBF4 (Cell division cycle 7-related protein kinase/Activator of S phase kinase) (Homo sapiens), sequence (Q9UBU7 whole entry, looked up): as the sequence (Q9UBU7 whole entry) above

[12] = target: T1, CDC7/DBF4 (Cell division cycle 7-related protein kinase/Activator of S phase kinase); experiment: Inhibition of Cdc7/Dbf4 (unknown origin) using 0.222 uM of ATP as substrate by AlphaScreen assay; format: protein-complex assay
Plasma [13] = experiment: Unbound plasma concentration in NCR nude mouse xenografted with human HCT116 cells at 150 mg/kg, iv after 6 hrs; format: ADME, organism-based, HCT-116; set-up: dose 150 mg/kg, route intravenous; settings: in vivo
Summary of the method: (§2)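 HCT-116 xenograft NCR/nu mice (three per group) were given a single iv dose in 20% HPbCD, 1% HPMC, 1% PluronicF68, pH7 at 10 mg/ml. Plasma collected at the time points was measured by LC/MS. Values were converted to unbound concentrations using percent plasma protein binding in mouse serum.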

[14] = target: T1, CDC7/DBF4 (Cell division cycle 7-related protein kinase/Activator of S phase kinase); experiment: Inhibition of Cdc7/Dbf4 (unknown origin) using 2 uM of ATP as substrate by AlphaScreen assay; format: protein-complex assay
Mus musculus [15] = experiment: Toxicity in NCR nude mouse xenografted with human HCT116 cells at 50 mg/kg, iv; format: organism-based, HCT-116; set-up: dose 50 mg/kg, route intravenous; settings: in vivo
Summary of the method: (§3)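 Female athymic NCR/nu mice bearing subcutaneous HCT-116 xenografts (about 250 mm3) received a single iv dose in 20% HPbCD, 1% HPMC, 1% PluronicF68, pH7 (10 mg/ml); three mice per group. Tolerability was judged by observation over the 1–16 h sampling period.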

[16] = Oral bioavailability in Sprague-Dawley rat at 5 mg/kg; format: ADME, organism-based; settings: in vivo
Summary of the method: (§4)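 Male Sprague-Dawley rats given 5 mg/kg orally in 2% HPMC, 1% Tween80, pH2 (an iv arm received 2 mg/kg in DMSO). Plasma was sampled from 0.25 to 24 h and analyzed by LC/MS.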

[17] = AUC (0 to infinity) in Sprague-Dawley rat at 5 mg/kg, po; format: ADME, organism-based; set-up: time infinity, dose 5 mg/kg, route oral; settings: plasma
[18] = target: T1, CDC7/DBF4 (Cell division cycle 7-related protein kinase/Activator of S phase kinase); experiment: Inhibition of Cdc7/Dbf4 (unknown origin) using 54 uM of ATP as substrate by AlphaScreen assay; format: protein-complex assay
[19] = target: T1, CDC7/DBF4 (Cell division cycle 7-related protein kinase/Activator of S phase kinase); experiment: Inhibition of Cdc7/Dbf4 (unknown origin) using 6 uM of ATP as substrate by AlphaScreen assay; format: protein-complex assay
Mus musculus [20] = experiment: Toxicity in NCR nude mouse xenografted with human HCT116 cells assessed as appearance of moribund at 150 mg/kg, iv after 6 hrs; format: organism-based, HCT-116; set-up: dose 150 mg/kg, route intravenous; settings: in vivo; summary of the method: as §3
Plasma [21] = experiment: Unbound plasma concentration in NCR nude mouse xenografted with human HCT116 cells at 50 mg/kg, iv after 1 hr; format: ADME, organism-based, HCT-116; set-up: dose 50 mg/kg, route intravenous; settings: in vivo; summary of the method: as §2
[22] = target: T1, CDC7/DBF4 (Cell division cycle 7-related protein kinase/Activator of S phase kinase); experiment: Inhibition of Cdc7/Dbf4 (unknown origin) using 0.037 uM of ATP as substrate by AlphaScreen assay; format: protein-complex assay
[23] = AUC (0 to t) in Sprague-Dawley rat at 2 mg/kg, iv; format: ADME, organism-based; set-up: dose 2 mg/kg, route intravenous; settings: plasma
[24] = Clearance in Sprague-Dawley rat at 2 mg/kg, iv; format: ADME, organism-based; set-up: dose 2 mg/kg, route intravenous; settings: in vivo
[25] = target: T1, CDC7/DBF4 (Cell division cycle 7-related protein kinase/Activator of S phase kinase); experiment: Inhibition of Cdc7/Dbf4 (unknown origin) using 27 uM of ATP as substrate by AlphaScreen assay; format: protein-complex assay
[26] = target: T1, CDC7/DBF4 (Cell division cycle 7-related protein kinase/Activator of S phase kinase); experiment: Inhibition of Cdc7/Dbf4 (unknown origin) using 18 uM of ATP as substrate by AlphaScreen assay; format: protein-complex assay
[27] = target: T1, CDC7/DBF4 (Cell division cycle 7-related protein kinase/Activator of S phase kinase); experiment: Inhibition of Cdc7/Dbf4 (unknown origin) using 0.333 uM of ATP as substrate by AlphaScreen assay; format: protein-complex assay
[28] = target: T1, CDC7/DBF4 (Cell division cycle 7-related protein kinase/Activator of S phase kinase); experiment: Inhibition of Cdc7/Dbf4 (unknown origin) using 0.025 uM of ATP as substrate by AlphaScreen assay; format: protein-complex assay
[29] = Mean residence time in Sprague-Dawley rat at 2 mg/kg, iv; format: ADME, organism-based; set-up: dose 2 mg/kg, route intravenous; settings: in vivo
Mus musculus [30] = experiment: Inhibition of Cdc7/Dbf4 in NCR nude mouse xenografted with human HCT116 cells assessed as reduction of phosphorylated MCM2 level in tumor at 150 mg/kg, iv after 6 hrs; format: functional; settings: HCT-116, 6 h
Summary of the method: (§5)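 Female athymic NCR/nu mice, 4–6 weeks old, bearing subcutaneous HCT-116 xenografts (5 × 10^6 cells in Matrigel) grown to about 250 mm3. Single iv dose formulated in 20% HPbCD, 1% HPMC, 1% PluronicF68, pH7 at 10 mg/ml; three mice per group. Tumors were homogenized in Tris lysis buffer with protease and phosphatase inhibitors. MSD capture with total MCM2 antibody, then phospho-Ser53 or total MCM2 detection by chemiluminescence; inhibition taken from the phospho/total ratio.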

[31] = target: T1, CDC7/DBF4 (Cell division cycle 7-related protein kinase/Activator of S phase kinase); experiment: Inhibition of Cdc7/Dbf4 (unknown origin) using 0.667 uM of ATP as substrate by AlphaScreen assay; format: protein-complex assay
Mus musculus [32] = experiment: Inhibition of Cdc7/Dbf4 in NCR nude mouse xenografted with human HCT116 cells assessed as reduction of phosphorylated MCM2 level in tumor at 150 mg/kg, iv after 3 hrs; format: functional; settings: HCT-116, 3 h; summary of the method: as §5
[33] = AUC (0 to t) in Sprague-Dawley rat at 5 mg/kg, po; format: ADME, organism-based; set-up: dose 5 mg/kg, route oral; settings: plasma
[34] = target: T1, CDC7/DBF4 (Cell division cycle 7-related protein kinase/Activator of S phase kinase); experiment: Inhibition of Cdc7/Dbf4 (unknown origin) using 0.074 uM of ATP as substrate by AlphaScreen assay; format: protein-complex assay
[35] = Tmax in Sprague-Dawley rat at 5 mg/kg, po; format: ADME, organism-based; set-up: dose 5 mg/kg, route oral; settings: in vivo; summary of the method: as §4
Mus musculus [36] = experiment: Inhibition of Cdc7/Dbf4 in NCR nude mouse xenografted with human HCT116 cells assessed as reduction of phosphorylated MCM2 level in tumor at 50 mg/kg, iv after 6 hrs; format: functional; settings: HCT-116, 6 h; summary of the method: as §5

## CCOC(=O)c1sc(-c2ccncc2)nc1O
[1]
  efflux ratio: 1
Rat MDR1 [2]
  efflux ratio: 1
[3]
  IC50: 0.405 µM
[4]
  Papp: ≥ 8.9 ×10⁻⁶ cm/s
MDR1 [5]
  Papp: ≥ 8.9 ×10⁻⁶ cm/s
[6]
  IC50: 0.419 µM
Rat MDR1 [7]
  Papp: ≥ 8.9 ×10⁻⁶ cm/s
[8]
  IC50: 0.528 µM
[9]
  IC50: 0.3 µM
MDR1 [10]
  efflux ratio: 1

## COc1ccc(-c2nc(-c3ccnc(N)n3)sc2C(N)=O)c(Cl)c1
[11]
  Ratio IC50: > 30

## NC(=O)c1sc(-c2ccnc(N)n2)nc1-c1ccc(Cl)cc1Cl
[12]
  IC50: 0.035 µM
Plasma [13]
  Cp(f): > 1000 nM
[14]
  IC50: 0.01 µM
Mus musculus [15]
  Activity: Non-toxic
[16]
  bioavailability: 6.58%
[17]
  AUC(0-inf): 85.7 ng·h/mL
[18]
  IC50: 0.086 µM
[19]
  IC50: 0.013 µM
Mus musculus [20]
  Activity: Toxic
Plasma [21]
  Cp(f): > 1000 nM
[22]
  IC50: 0.063 µM
[23]
  AUC(0-t): 518 ng·h/mL
[24]
  clearance: 64.8 mL/min/kg
[25]
  IC50: 0.044 µM
[26]
  IC50: 0.023 µM
[27]
  IC50: 0.02 µM
[28]
  IC50: 0.04 µM
[29]
  MRT: 1.15 h
Mus musculus [30]
  inhibition in vivo at 150 mg/kg: 31%
[31]
  IC50: 0.014 µM
Mus musculus [32]
  inhibition in vivo at 150 mg/kg: 38%
[33]
  AUC(0-t): 83.3 ng·h/mL
[34]
  IC50: 0.064 µM
[35]
  Tmax: 2.17 h
Mus musculus [36]
  inhibition in vivo at 50 mg/kg: 20%
